Compound activity (PubChem)
LANA-H2B inh – blockers of LANA interaction with H2A/H2B – biochemical, FP readout, HTS, primary screen; Protein LANA1 (Human herpesvirus 8 type P (isolate GK18)), Q9QR71; cell-free LANA-H2A/H2B peptide, fluorescence polarization; inhibition, % (concentration not given with the values); actives 0.6% (n = 320,000); AID 2629, 2010; in the data active means inhibition mostly above about 10%, no sharp cut-off; inactive means mostly below about 6.7%
TAAR1 ag – human TAAR1 agonists, primary screen, Fluo-8 calcium fluorescence, CHO RD-HGA16 cells; vehicle wells 0%, saturating PEA agonist 100%; Trace amine-associated receptor 1 (Homo sapiens), Q96RJ0; activation, % at 3 µM; actives 0.99% (n = 360,000);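 active means activation above the mean activation of all test compounds in the run plus 3 SD, cut at about 38% in these data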
Target sequence (Q96RJ0 whole entry, looked up): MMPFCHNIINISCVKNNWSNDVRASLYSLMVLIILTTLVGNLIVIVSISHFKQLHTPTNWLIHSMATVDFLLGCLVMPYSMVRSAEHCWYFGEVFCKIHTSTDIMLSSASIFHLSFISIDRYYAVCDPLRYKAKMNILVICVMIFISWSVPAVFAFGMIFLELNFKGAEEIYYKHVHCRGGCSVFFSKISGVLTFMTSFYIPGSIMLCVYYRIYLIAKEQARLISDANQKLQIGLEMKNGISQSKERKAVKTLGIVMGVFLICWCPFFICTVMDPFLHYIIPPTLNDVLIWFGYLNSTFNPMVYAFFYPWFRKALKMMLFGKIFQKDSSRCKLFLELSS
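Benchmarks: low control DMSO, high control PEA (EC100); System: CHO RD-HGA16 cells carrying human TAAR1 plus Gα16; Detection: Fluo-8 fluorescence, 5 s baseline then 140 s kinetic read; Schedule: 17-24 h plating, Fluo-8 75 min 37 °C, 30 min RT; Read-out basis: % activation from peak over basal fluorescence ratio, DMSO-to-PEA scaled.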
GPR7 antag – GPR7 receptor antagonists, primary screen, cell-based, fluorescence, single concentration. Neuropeptides B/W receptor type 1 (Homo sapiens), P48145. GPR7-expressing cells, fluorescence antagonist assay. inhibition, % at 4.4 µM. actives 1.1% (n = 290,000); in the data active means inhibition above about 16%, passing the limit was not always enough;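 further: cells stimulated with the agonist NPW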
TRPML3 agonist – human TRPML3 channel agonists, primary screen, cell-based, HEK293 TRPML3-YFP, Fluo-8 calcium fluorescence, 3 µM | 100% = the carbachol control signal | actives 0.29% (n = 220,000) | activation, % at 3 µM | AID 1448, 2008;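 active means activation above its plate's cutoff, the mean activation of the plate's test wells plus 3 SD, cut at about 12% in these data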
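Material: TRPML3-YFP stable HEK293 cells | Dosing: One concentration, 3 µM nominal, 0.3% DMSO | Timing: 125 s total fluorescence read per well | Technique: Fluo-8 calcium dye fluorescence, ex 470-495, em 515-575 nm | Measure: Percent activation from peak-to-basal fluorescence ratio, scaled between DMSO and carbachol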
zfTRPN1 agonist – zebrafish TRPN1 channel agonists, primary screen, cell-based, HEK293, calcium fluorescence | transient receptor potential cation channel N1 (TRPN1/NompC), Danio rerio | HEK293 zebrafish TRPN1-YFP, Fluo-8 calcium fluorescence; 100% = response to 87 µM carbachol | activation, % at 3 µM | actives 0.18% (n = 220,000) | AID 1424, 2008;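 active means activation above its plate's cutoff, the mean activation of test wells on that plate plus 3 SD, cut at about 19% in these data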
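System: zebrafish TRPN1-YFP in HEK293 cells / Dosing: 3 µM single point / Timing: dye loading 1 h at 37 °C, then 30 min room temperature / Signal: Fluo-8 calcium fluorescence, excitation 470-495 nm, emission 515-575 nm / Read-out basis: percent activation from peak over basal fluorescence ratio, control-normalized / Control set: high carbachol 87 µM, low DMSO alone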
TAAR1 antagonist – human TAAR1 antagonists, primary screen, Fluo-8 calcium fluorescence, CHO RD-HGA16 cells | antagonist | inhibition, % at 3 µM | AID 624466, 2012 | actives 1.5% (n = 360,000) | Trace amine-associated receptor 1 (Homo sapiens), Q96RJ0;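 active means inhibition above a per-plate cutoff, the mean inhibition of test compounds on that plate plus 3 SD, cut at about 49% in these data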
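System: RD-HGA16 CHO cells with stable hTAAR1 and Gα16 | Probe or stimulus: EC80 β-phenethylamine stimulus | Dosing: 3 µM, single point | Times: Dye loading 75 min at 37 °C, then 30 min room temperature | Measured by: Fluo-8 calcium-sensitive fluorescence | Read-out basis: % inhibition of agonist calcium response | Replicates: n of 1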
Hits are given with their value; – = inactive; · = not tested or not shown. Only some compounds are listed: those with a hit (about 3.4% of all), similar ones and a draw of the others.

SMILES	LANA-H2B inh	TAAR1 ag	GPR7 antag	TRPML3 agonist	zfTRPN1 agonist	TAAR1 antagonist
O=P(OCCCl)(OCCCl)OCCCl	·	–	·	·	·	–
O=C(Cn1cc(C=C2C(=O)NC(=O)NC2=O)c2ccccc21)NCC1CCCO1 (stereo not given)	18	–	–	·	·	–
Cc1ccc(OC(=O)N(C)C[C@H]2OCc3cnnn3CCCC(=O)N([C@@H](C)CO)C[C@@H]2C)cc1	·	–	·	·	·	–
CCN(CC)c1ccc(CNCCc2ccccc2F)cc1	–	40	–	–	–	–
O=P(Nc1ccccc1)(Nc1ccccc1)Oc1ccccc1	–	–	–	–	–	–
O=C(NCCN1CCC2(CC1)C(=O)NCN2c1ccccc1)c1ccccc1F	·	–	·	·	·	–
CCOC(=O)[C@]12Cc3ccccc3[C@H]1N(Cc1ccccc1)C(=O)c1cc(F)c(F)cc12	·	–	·	·	·	–
Cc1cc(N2CCNC[C@H]2C)ccc1N1CC[C@H](O)C1	·	–	·	·	·	–
Cc1cccc(N2C(=O)NC(=O)/C(=C\c3cccn3-c3ccc(Cl)cc3)C2=O)c1	–	56	–	–	–	–
Cc1ccc(CNCCc2ccccc2F)cc1	–	–	–	–	–	–
Cc1ccc(N2C(=O)NC(=O)/C(=C\C=C\c3ccco3)C2=O)cc1	–	–	–	–	–	–
CNCC(O)c1cccc(OC(=O)c2ccccc2C)c1 (stereo not given)	–	–	24	–	–	–
CC[C@]12CCN(CC3(O)CC3)C(Cc3ccc(O)cc31)C2(C)C	·	–	·	·	·	–
O=C(C1CCCN(S(=O)(=O)c2cccc3nsnc23)C1)N1CCC2(CC1)OCCO2 (stereo not given)	45	–	–	–	–	–
Cc1ccccc1C(=O)NCCN1CCC2(CC1)C(=O)NCN2c1ccccc1	·	–	·	·	·	–
Fc1ccc2nc(-c3ccc(CN4CCC(n5nnc6ccccc65)CC4)cc3)c(-c3ccccc3)nc2c1	·	–	·	·	·	–
O=c1c2ccccc2nc(/C=C/c2ccc3c(c2)OCO3)n1-c1ccccc1	11	–	–	–	–	–
CC(C)=CCc1c(O)cc2c(c1O)C(=O)CC(c1ccc(O)cc1)O2 (stereo not given)	–	42	·	·	·	–
O=P(Nc1ccccc1)(Nc1ccccc1)Oc1cccc(Cl)c1	–	–	–	–	–	52
COc1cc(/C=C/c2nc3ccccc3c(=O)n2-c2ccc(O)cc2)ccc1O	–	–	–	·	·	67
CN1C(=O)C(=Cc2cn(CC(=O)N3CCCC3)c3ccccc23)C(=O)N(C)C1=O	–	–	–	·	·	–
CCN1C(=O)NC(=O)/C(=C\c2cn(CC(=O)N3CCCCC3C)c3ccccc23)C1=O (stereo not given)	33	·	–	·	·	·
CC1(O)CCN2C(=O)CCc3cccc1c32 (stereo not given)	12	–	·	·	·	–
CCN1/C(=C/C=C/C2=[N+](CC)c3ccccc3C2(C)C)C(C)(C)c2ccccc21	·	263	·	·	·	106
CCCCCN1C(=O)c2cc(OC)ccc2[C@@]2(C(=O)OCC)Cc3cc(OC)ccc3[C@@H]12	·	–	·	·	·	–
SMILES	LANA-H2B inh	TAAR1 ag	GPR7 antag	TRPML3 agonist	zfTRPN1 agonist	TAAR1 antagonist
NC(N)=N/N=C/c1ccc(N(c2ccccc2)c2ccccc2)cc1	–	77	–	·	·	–
Cc1cccc(N2C(=O)NC(=O)/C(=C\C=C\c3ccco3)C2=O)c1	–	44	–	–	–	–
CCOC(=O)c1cc2ccccc2n1C1CCN(Cc2ccccc2)CC1	·	–	·	·	·	–
CCN1C(=O)C(=Cc2ccc(N3CCOCC3)o2)C(=O)N(CC)C1=S	–	40	–	–	–	–
COc1ccc(-n2c(/C=C/c3ccc(O)c(O)c3)nc3ccccc3c2=O)cc1	–	–	–	·	·	50
O=C(NC1CCCCC1)N1Cc2cc(Br)ccc2-n2nncc2C1	·	–	·	·	·	–
